From PubChem BioAssay AID624466 (The Scripps Research Institute Molecular Screening Center, 2012) come the findings set out here.

The whole screen tested about 360,000 compounds, of which about 5,400 (1.5%) were called active. What follows is part of a selection rich in actives, with near analogues and random picks from the rest. Values without a mark were called inactive.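 Rule for the calls: active = inhibition above a per-plate cutoff, the mean inhibition of test compounds on that plate plus 3 SD (cut at about 49% in these data); inactive = the rest.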

Trace amine-associated receptor 1 (Homo sapiens), sequence (Q96RJ0 whole entry, looked up): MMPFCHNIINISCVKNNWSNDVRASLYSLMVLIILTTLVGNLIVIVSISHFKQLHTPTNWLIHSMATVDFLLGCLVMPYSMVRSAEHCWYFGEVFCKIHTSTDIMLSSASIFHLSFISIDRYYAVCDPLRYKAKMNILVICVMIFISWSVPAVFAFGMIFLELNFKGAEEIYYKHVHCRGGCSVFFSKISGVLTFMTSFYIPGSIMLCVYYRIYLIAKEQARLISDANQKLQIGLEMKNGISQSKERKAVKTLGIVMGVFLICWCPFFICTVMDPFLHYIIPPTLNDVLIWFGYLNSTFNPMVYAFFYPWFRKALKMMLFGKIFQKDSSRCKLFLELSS

This assay addresses Trace amine-associated receptor 1 (Homo sapiens) (UniProt Q96RJ0). The experiment in a line: blockers of beta-PEA-driven TAAR1 calcium signal – Fluo-8 calcium fluorescence, CHO RD-HGA16 cells, primary screen (AID 624466).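 Note: 0% = DMSO plus EC80 beta-PEA response and 100% = DMSO alone without agonist.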 The following applies: CHO RD-HGA16 TAAR1, Fluo-8 calcium fluorescence, antagonist; at 3 µM; stronger effect = higher value. The essentials: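 Assay system: CHO-derived RD-HGA16 cells stably expressing human TAAR1 plus Gα16. Timing: 140 s kinetic read after compound, 140 s after agonist. Technique: kinetic Fluo-8 calcium fluorescence measurement. Measure: % inhibition of agonist calcium response.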
In the case of `CCc1ccc(C2=CC(=O)CC(C)(C)C2=O)cc1`, the inhibition is -8.28%.
As to `COC(=O)[C@]12C[C@H](CC(=O)N3CCN(C(=O)C4CC4)CC3)C(=O)N(Cc3ccc4c(c3)OCO4)C1=C[C@H](C(C)(C)C)O[C@@H]2C`, the inhibition was 1.35%.
On to `C=CC[C@@H](Cc1ccc(F)cc1)C(=O)OC[C@H]1CCCN1C(=O)[C@H](CC=C)CC(=O)N(CCO)Cc1ccccc1`, for which the inhibition was 39.6%.
For the compound `COC1(C2=NCCN2)COc2ccccc2O1` (centres undefined), the inhibition is -15.3%.
`CCCCNc1cccc2c1S(=O)(=O)N[C@@H](C)CO2`: the inhibition is 4.47%.
Turning to `C=CC[C@@H](CC(=O)N[C@H](CO)Cc1ccccc1)C(=O)N[C@H](C)COC(=O)[C@@H](CC=C)Cc1ccc(F)cc1`, the inhibition was 38%.
Take `CN(C(=O)CN1C(=O)NC(C)(CCc2ccccc2)C1=O)c1ccccc1` (centres undefined): the inhibition was 9.09%.
Regarding `NC(=O)c1oc2ccccc2c1NC(=O)Cc1ccccc1`, the inhibition is 7.4%.
Consider `COc1cccc(-c2nnc(N(C)C(=O)c3ccno3)s2)c1`, for which the inhibition was 8.59%.
As to `O=C(N/N=C/c1ccc(OC(=O)c2ccccc2Cl)cc1)c1ccc(O)cc1`, the inhibition was 68.9% (active).
As to `COc1cccc(CC(=O)N2CCN(C(=O)C(=O)c3cccc(C(F)(F)F)c3)CC2)c1`, the inhibition was 15.5%.
For the compound `Cc1ccc(S(=O)(=O)N[C@H]2CCC[C@@H]2O)cc1`, the inhibition was -6.11%.
On to `CC(C)c1c(C(=O)N/N=C/c2ccccc2C(=O)O)nnn1-c1nonc1N`, for which the inhibition is -11.8%.
With `Cc1ccccc1NC(=O)Cc1nc(COC(=O)C(C)(C)Oc2ccc(Cl)cc2)cs1`, the inhibition was 64.8% (active).
As for `O=C(Nc1ccccc1)C1CC(=O)n2c(nc3ccccc32)N1` (centres undefined), the inhibition is -8.36%.
The same measure for `O=C(CCc1ccccc1)Nc1cccc(-c2nnc(-c3ccco3)o2)c1`: 56.8% (active); for `CCOC(=O)[C@]12CCCC=C1N(Cc1ccc3c(c1)OCO3)C(=O)[C@H](CC(=O)NCc1cccs1)C2`: -12.1%.
The same measure for `CCc1ccc(NC(=O)Nc2ccncc2)cc1`: 6.77%.
Turning to `Nc1c(NCCc2ccccc2)c2ccccc2oc1=O`, the inhibition was 66.7% (active).
As for `CCO[C@H]1OC(C(=O)NCc2ccccc2)=C[C@@H](c2coc3ccccc3c2=O)[C@@H]1CCCO`, the inhibition was 1.58%.
`COc1ccc(C(=O)Nc2ccccc2C(=O)N/N=C/c2ccc(O)c(OC)c2)cc1`: the inhibition is 62.8% (active).
The same measure for `CCCCCCCC[n+]1cccc(C(=O)N2c3c(nc(N)[nH]c3=O)NC(C)C2C)c1` (centres undefined): -7.7%; for `Cc1ccc2c(c1)N(CC(=O)NCCCN1CCCCC1)C(=O)c1cccnc1O2`: -18.1%; for `Cc1cc(NCCc2c[nH]c3ccccc23)ccc1Oc1cccnc1`: 21.6%.
The same measure for `O=C(COC(=O)COc1ccccc1F)Nc1cccc(S(=O)(=O)N2CCCCC2)c1`: -6.77%; for `COc1ccc(CNC(=O)COc2cccnc2[N+](=O)[O-])cc1`: -4.68%; for `O=C1NC[C@H](CCCCN2C[C@H](Cc3ccc(O)cc3)N(CCc3ccccc3)C(=O)C2=O)N(CCc2ccccc2)C1=O`: 5.71%.
As for `CCCCCn1nnnc1C1c2ccccc2C(=O)N1Cc1ccco1` (centres undefined), the figure is -12.2%; as for `Nc1nonc1-n1nnc(C(=O)N/N=C/c2c[nH]c3ccccc23)c1-c1ccccc1`, 59% (active).
For the compound `COc1ccc(-c2ccc(CN3C(CC(C)C)C(=O)N(Cc4cn(CC5CCCCC5)nn4)CCS3(=O)=O)cc2)cc1` (centres undefined), the inhibition was -8.03%.
For `COc1ccc(/C=C/C(=O)OCC(=O)NC2CCCCCC2)cc1OC`, the inhibition was -27.2%.
As to `CS(=O)(=O)Nc1cccc(C2=NN(C(=O)c3cccc(F)c3)C(c3cccs3)C2)c1` (centres undefined), the inhibition was 62.3% (active).
As for `OC(CN=c1sc2ccccc2n1CC(O)COc1ccccc1)COc1ccccc1` (centres undefined), the inhibition is 67.2% (active).
Regarding `COc1cc2ccccc2cc1C(=O)Nc1ccc(NC(=O)c2cccs2)cc1`, the inhibition is 58.9% (active).
The same measure for `O=C(CCl)Nc1ccc(Sc2ccc(NC(=O)CCl)cc2)cc1`: 21.9%.
In the case of `CCCCCCCCN1C(=O)[C@@H](CC(=O)NCc2ccccc2)C[C@@]2(C(=O)OC)C1=C[C@H](C(C)(C)C)O[C@@H]2C`, the inhibition was -4.61%.
As to `CC(=NNC(N)=O)c1ccc(Cl)c(-n2cccc2)c1`, the inhibition is -7.84%.
As for `Cc1cccc(C(=O)Nc2ccc(C(=O)/C=C/c3cccs3)cc2)c1`, the figure is 59.9% (active).
With `CN(C(=O)CN(CCO)CC(=O)N(C)C(C)(C)Cc1ccccc1)C(C)(C)Cc1ccccc1`, the inhibition was 86.5% (active).
Regarding `Nc1[nH]c(C(=O)c2ccccc2)c(-c2ccc(Cl)cc2Cl)c1C(=O)c1ccccc1`, the inhibition is -37.8%.
As for `CCC(C(=O)NCc1ccccc1)n1c(Cc2cc(F)cc(F)c2)nc2ccccc21` (centres undefined), the figure is -4.56%.
For the compound `CCS(=O)(=O)Nc1ccc(C2=NN(C(C)=O)C(c3cccs3)C2)cc1` (centres undefined), the inhibition was 6.89%.
Consider `N#Cc1ccc(-c2nc3cc(C#N)c(C#N)cc3nc2-c2ccccc2)cc1C#N`, for which the inhibition is -9.51%.
For `CCOC(=O)C1=CN(Cc2ccc(Br)cc2)S(=O)(=O)NC1C` (centres undefined), the inhibition was 49.1% (active).
In the case of `CC(C)(C)S(=O)N1Cc2cc(C(=O)NCCCN3CCOCC3)nc(-c3cccc(-c4cc5ccccc5o4)c3)c2[C@H]1CCO` (some centres undefined), the inhibition is 8.67%.
As for `O=C(CSc1nc2cccc(F)c2c(=O)n1-c1ccccc1)Nc1ccc2c(c1)CCC2`, the figure is -17.1%; as for `CC12CCC(=O)N1C(C(=O)NCCN1C(=O)S/C(=C\c3ccccc3F)C1=O)CS2` (centres undefined), -27.9%; as for `Cc1ccc(-c2nn(-c3ccccc3)cc2C(=O)NCCCN2CCCC2=O)cc1`, -7.1%.
Take `CC1(C)OC(=O)C2=C(C[C@@H](C3CCCCC3)O[C@@H]2c2ccc(Cl)cc2)O1`: the inhibition is -31%.
For the compound `Nc1nc(CC(=O)CSc2ccc(Cl)cc2)nc(Nc2ccc(F)cc2)n1`, the inhibition was -2.27%.
Take `C=CCC[C@H](Cc1ccc(F)cc1)C(=O)OC[C@H](C)NC(=O)[C@H](CC=C)CC(=O)N(CCO)Cc1ccccc1`: the inhibition is 55.4% (active).
The same measure for `COC(=O)Cc1nnn2c1[C@H](C)[C@@H](OC)c1cc(Br)ccc1-2`: 1.99%; for `COc1ccc(C(=O)C(OP(=O)(OC)OC)c2ccccc2OC)cc1` (centres undefined): -8.05%; for `COc1cccc(Cn2cc(/C=N/NC(=O)c3cc(O)cc(O)c3)c3ccccc32)c1`: -11.8%.
As for `O=C(Nc1ccccc1N1CCOCC1)c1ccc(OCc2cscn2)cc1`, the figure is 29.3%.
Regarding `Nc1ncnc2c1ncn2[C@@H]1O[C@H](C(=O)N[C@@H](CCc2ccccc2)C(=O)NCC(=O)N2CCOCC2)[C@@H](O)[C@H]1O`, the inhibition is 8.4%.
As for `CC(C)OCCCNc1ncnc2c1[nH]c1ccc(F)cc12`, the inhibition is 51.5% (active).
Turning to `COC(=O)[C@@]12C[C@@H](CC(=O)N3CCC(c4ccccc4)CC3)C(=O)N(Cc3ccccc3)C1=CCC(C)(C)C2`, the inhibition was -13.1%.
The same measure for `NC(=O)c1ncn([C@@H]2O[C@H](C(=O)O)[C@@H](O)[C@H]2O)n1`: -11.9%; for `Cc1ccccc1CN1C(=O)CSCC1(C)C(=O)Nc1c(C)cccc1C` (centres undefined): -0.37%.
Consider `C=CCCN(Cc1ccccc1)S(=O)(=O)c1ccccc1Br`, for which the inhibition was 35.3%.
On to `COc1cccc(NC(=O)Nc2ccc(F)cc2)c1`, for which the inhibition is 14.5%.
`CN(Cc1ccccc1)C(=O)COC(=O)c1ccccc1Nc1ccccc1`: the inhibition was 22.9%.
For the compound `C[C@H]1CN([C@@H](C)CO)S(=O)(=O)c2ccc(-c3cccc(F)c3)cc2O[C@@H]1CN(C)C`, the inhibition was -12.6%.
As for `O=C1/C(=C\c2ccc([N+](=O)[O-])cc2)CS(=O)(=O)C/C1=C/c1ccc([N+](=O)[O-])cc1`, the inhibition is 36.7%.
On to `Cc1ccc(O)c(NC(=S)NC(=O)COc2ccc(Br)cc2)c1`, for which the inhibition was 98.5% (active).
With `C=CCC[C@@H](Cc1ccc(F)cc1)C(=O)OC[C@H](Cc1c[nH]c2ccccc12)NC(=O)[C@@H](CC=C)CC(=O)N(CCO)Cc1ccccc1`, the inhibition was 38.4%.
Consider `Nc1nc2c(ncn2[C@@H]2O[C@H](C(=O)N[C@@H](Cc3ccccc3)C(=O)NCc3ccccc3)[C@@H](O)[C@H]2O)c(=O)[nH]1`, for which the inhibition was -6.97%.
`CC(C)(C)SCCNC(=O)c1cccc([N+](=O)[O-])c1`: the inhibition was -20.6%.
On to `CCCCN(C(=O)c1cccc(N2C(=O)c3ccccc3C2=O)c1)c1c(N)n(CCCC)c(=O)[nH]c1=O`, for which the inhibition was 5.52%.
Regarding `C[C@H]1[C@H](c2ccccc2)Oc2cc(Br)ccc2S(=O)(=O)N1Cc1cccc(F)c1`, the inhibition was 0.32%.
Take `CN=C1SC(CC(=O)Nc2ccc(C(=O)O)cc2)C(=O)N1C` (centres undefined): the inhibition is -12.5%.
For the compound `COc1ccc(-c2cc(C(=O)Nc3ccccc3O)c3ccccc3n2)cc1`, the inhibition is 86.9% (active).
`CCOc1ccc(NC(=O)N2CC=C(n3c(=O)[nH]c4ccccc43)CC2)cc1`: the inhibition was 62% (active).
Turning to `CC(C)Oc1cc(F)ccc1-c1cc(C(=O)Nc2cccc(Cl)c2)[nH]n1`, the inhibition was 42.5%.
In the case of `O=C(COc1ccc(Cl)cc1)NC(=S)Nc1ccccc1N1CCOCC1`, the inhibition is -2.14%.
`CCN1C(=O)N[C@@H]2C[C@H](C(=O)N3CCCC3)[C@H](C)[C@H](c3ccccc3)C[C@@H]21`: the inhibition is 6%.
For the compound `COC(=O)[C@]12C[C@H](CC(=O)NCc3ccc(C)o3)C(=O)N(CCC3=CCCCC3)C1=C[C@H](C(C)(C)C)O[C@@H]2C`, the inhibition is -24.7%.
As for `Oc1ccccc1N1CCN(C(=S)NCc2ccccc2)CC1`, the inhibition is 3.27%.
Consider `O=C1NC[C@H](Cc2ccc(O)cc2)N(C[C@H]2CCCN2C[C@H](Cc2ccccc2)N2C[C@H](Cc3ccccc3)N(CCc3ccccc3)C(=O)C2=O)C1=O`, for which the inhibition is -19.2%.
With `CC(C)CN1C(=O)CN(S(C)(=O)=O)CC1(C)C(=O)NCc1ccccc1` (centres undefined), the inhibition was -16.9%.
For `O=C(Nn1c(-c2ccc(Cl)cc2)nc2ccccc2c1=O)c1cccnc1Cl`, the inhibition was 15.6%.
Consider `Cc1cccc2[nH]c(CN(C)C(=O)C3CCC(=O)N(CCc4ccccc4)C3)nc12` (centres undefined), for which the inhibition was -20.8%.
`Cc1ccc(-c2nn(-c3ccccc3)cc2C(=O)Nc2cccc(S(=O)(=O)N3CCOCC3)c2)cc1`: the inhibition is 11%.
On to `Nc1nnc(SCC(=O)Nc2ccc3nc(SCC(=O)Nc4ccccc4)sc3c2)s1`, for which the inhibition was 48.9% (active).
As for `C=CCn1c(SCC(=O)CC(=O)OCC)nc2cc(C(=O)N3CCC(C(N)=O)CC3)ccc2c1=O`, the figure is -12.6%; as for `C[C@H](O)[C@@H]1C(=O)N2CCc3c([nH]c4ccccc34)[C@@H]2C[C@@H]1N(C)C(=O)Nc1ccc(F)cc1`, -21.1%.
As to `COCOCCn1cc(CN2CCS(=O)(=O)N(Cc3ccc(-c4cccc(N(C)C)c4)cc3)C(CC(C)C)C2=O)nn1` (centres undefined), the inhibition was 1.52%.
As for `CCCc1nc2ccccc2n1C(C)C(=O)NC(C)(C)C` (centres undefined), the inhibition was -0.35%.
